From ChEMBL document CHEMBL1122569, “Synthesis and antiinflammatory activity of [(cycloalkylmethyl)phenyl]acetic acids and related compounds” (1984)

Experiments:
Rattus norvegicus [1] = assay: Analgesic activity on peroral administration against Scald induced pain in rat paw; format: functional; conditions: for ED50: Rattus norvegicus, po, read-out: ID50 (the source's name)
Summary of the method: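 Male Wister Imamichi rats (~100 g), fasted 16 h. A hind paw was scalded at 57 °C for 6 s, then restimulated at 40 °C for 5 s. Compounds at 58–0.23 mg/kg in 0.5% tragacanth were given orally 2 h after scalding. Paw-lifting time over 30 s was recorded 1 and 2 h post-dose, and the mean used for % inhibition and ID50.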

Rattus norvegicus [2] = assay: Antiinflammatory activity on peroral administration against carrageenan paw edema; format: functional; conditions: po, read-out: ID50 (the source's name)
Summary of the method: (§1)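 Compound given; 30 min later 1% carrageenan in saline injected subcutaneously into the hind-paw plantar region. Paw volume measured just before and 3 h after carrageenan. ID50 from a least-squares regression line of percent inhibition against dose.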

Rattus norvegicus [3] = assay: Gastric lesion activity on peroral administration in rat.; format: functional; conditions: po
Summary of the method: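 Male Wister Imamichi rats (~120 g), fasted 16 h, dosed at 20–2.5 mg/kg. Killed 3.5 h later; stomachs opened along the greater curvature and rinsed with saline. Dark brown lesions of 0.5 mm length were counted under a stereomicroscope.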

Rattus norvegicus [4] = assay: Antiinflammatory activity on peroral administration in rat determined by Randall-Slelitto test; format: functional; conditions: po
Summary of the method: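 Fasted male Wister Imamichi rats (60–90 g) received 20% brewer's yeast in the right hind paw. After 4 h, rats with pressure pain threshold below 10×30 g were dosed at 50–0.05 mg/kg. Animals were counted effective if the threshold rise exceeded twice the unmedicated control. ED50 by Litchfield–Wilcoxon.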

Rattus norvegicus [5] = assay: Analgesic activity on peroral administration against scald induced pain in rat paw; format: functional; conditions: po, read-out: ID50 (the source's name)
Summary of the method: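 Male Wister Imamichi rats (about 100 g), fasted 16 h, had one hind paw scalded in 57 °C water for 6 s, then re-dipped in 40 °C water for 5 s. Oral dosing in 0.5% tragacanth (58–0.23 mg/kg) followed 2 h after scalding. Paw-lifting time within 30 s was scored 1 and 2 h post-dose. The mean of the two readings gave percent inhibition and ID50.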

Cavia porcellus [6] = assay: Analgesic activity on peroral administration against Bradykinin induced pain in guinea pig paw; conditions: po
Cavia porcellus [7] = assay: Antipyretic activity on peroral administration against LPS-induced fever in guinea pig.; format: functional; conditions: po, read-out: ID50 (the source's name)
Summary of the method: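 Female Hartley guinea pigs (300–350 g), fasted 16 h. Fever induced with E. coli LPS at 1 µg/kg i.v. Compounds were dosed at 6.3–0.23 mg/kg. Rectal temperature was taken 1 and 2 h after dosing and the mean used. ID50 by least-squares regression of % inhibition on dose.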

Rattus norvegicus [8] = assay: Antiinflammatory activity on peroral administration against adjuvant arthritis in rat.; format: functional; conditions: po, read-out: ID50 (the source's name)
Summary of the method: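 Female Lewis rats (160–200 g) received complete Freund adjuvant (heat-killed M. tuberculosis, 1 mg/mL in liquid paraffin) in the right hind paw. Dosing was 5.0–0.04 mg/kg once daily, days 0–20. Injected-paw swelling was measured by water displacement (day before vs day 21), as % inhibition versus untreated control. ID50 by least-squares regression.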

Rattus norvegicus [9] = assay: Antiinflammatory activity on peroral administration against carrageenan induced rat paw edema.; format: functional; conditions: po, read-out: ID50 (the source's name); summary of the method: as §1

Q: For `CC(C(=O)O)c1ccc(CC2CCC/C2=N/O)cc1` (stereo not given), which ED50 (Rattus norvegicus [1]) is on record?
A: 4.9 mg/kg

Q: And the ED50 (Rattus norvegicus [2])?
A: 1.3 mg/kg

Q: For `O=C(O)Cc1ccc(CC2CCC/C2=N/O)cc1` (stereo not given), which ED50 (Rattus norvegicus [1]) is on record?
A: 15 mg/kg

Q: And the ED50 (Rattus norvegicus [2])?
A: 24.8 mg/kg

Q: How did the ED50 (Rattus norvegicus [1]) turn out when `CC(C(=O)O)c1ccc(CC2CCCCC2=O)cc1` (stereo not given) was run?
A: 9.1 mg/kg

Q: And the ED50 (Rattus norvegicus [2])?
A: 1.2 mg/kg

Q: For `CC(C(=O)O)c1ccc(/C=C2\CCCCCC2=O)cc1` (stereo not given), which ED50 (Rattus norvegicus [1]) is on record?
A: > 100 mg/kg

Q: What about the ED50 (Rattus norvegicus [2]) of the same compound?
A: > 100 mg/kg

Q: Which ED50 (Rattus norvegicus [1]) does the source give for `CC(C(=O)O)c1ccc(CC2CCCCCC2=O)cc1` (stereo not given) here?
A: > 100 mg/kg

Q: And the ED50 (Rattus norvegicus [2])?
A: > 100 mg/kg

Q: What does the source list for `O=C(O)Cc1ccc(CC2CCCC/C2=N/O)cc1` (stereo not given)?
A: ED50 (Rattus norvegicus [1]): 31.1 mg/kg; ED50 (Rattus norvegicus [2]): 23.5 mg/kg

Q: `CC(C(=O)O)c1ccc(CC2CCCC2)cc1` (stereo not given) was tested. Which ED50 (Rattus norvegicus [1]) did it give?
A: 5.1 mg/kg

Q: And the ED50 (Rattus norvegicus [2])?
A: > 100 mg/kg

Q: What does the source list for `CC(C(=O)O)c1ccc(CC2CCCC/C2=N/O)cc1` (stereo not given)?
A: ED50 (Rattus norvegicus [1]): 3.6 mg/kg; ED50 (Rattus norvegicus [2]): 1.4 mg/kg

Q: `O=C(O)Cc1ccc(CC2CCCC2=O)cc1` (stereo not given) was tested. Which ED50 (Rattus norvegicus [1]) did it give?
A: 23 mg/kg

Q: What about the ED50 (Rattus norvegicus [2]) of the same compound?
A: 9.1 mg/kg

Q: `CC(C(=O)O)c1ccc(/C=C2\CCCC2=O)cc1` (stereo not given) was tested. Which ED50 (Rattus norvegicus [1]) did it give?
A: 1.3 mg/kg

Q: What about the ED50 (Rattus norvegicus [2]) of the same compound?
A: 1.5 mg/kg

Q: Which ED50 (Rattus norvegicus [1]) does the source give for `CC(C(=O)O)c1ccc(CC2CCCCC/C2=N/O)cc1` (stereo not given) here?
A: > 100 mg/kg

Q: What about the ED50 (Rattus norvegicus [2]) of the same compound?
A: > 100 mg/kg

Q: How did the ED50 (Rattus norvegicus [1]) turn out when `O=C(O)Cc1ccc(CC2CCCCC2=O)cc1` (stereo not given) was run?
A: 53.8 mg/kg

Q: And the ED50 (Rattus norvegicus [2])?
A: 45.7 mg/kg

Q: With `CC(C)Cc1ccc(C(C)C(=O)O)cc1` (stereo not given) [IBUPROFEN] as the compound, how does the ED50 (Rattus norvegicus [1]) read?
A: 15.9 mg/kg

Q: `COc1ccc2c(c1)c(CC(=O)O)c(C)n2C(=O)c1ccc(Cl)cc1` [INDOMETHACIN] was tested. Which UD50 (Rattus norvegicus [3]) did it give?
A: 6.4 mg/kg

Q: And the ED50 (Rattus norvegicus [1])?
A: 3.5 mg/kg

Q: What about the ED50 (Rattus norvegicus [4]) of the same compound?
A: 2.8 mg/kg

Q: What about the ED50 (Rattus norvegicus [5]) of the same compound?
A: 3.5 mg/kg

Q: And the ED50 (Rattus norvegicus [2])?
A: 2.2 mg/kg

Q: And the ED50 (Cavia porcellus [6])?
A: 8.3 mg/kg

Q: What about the ED50 (Cavia porcellus [7]) of the same compound?
A: 9.5 mg/kg

Q: For `CC(C(=O)[O-])c1ccc(CC2CCCC2=O)cc1.[Na+]` (stereo not given) [LOXOPROFEN SODIUM], which UD50 (Rattus norvegicus [3]) is on record?
A: 16.1 mg/kg

Q: And the ED50 (Rattus norvegicus [1])?
A: 0.76 mg/kg

Q: What about the ED50 (Rattus norvegicus [4]) of the same compound?
A: 0.13 mg/kg

Q: And the ED50 (Rattus norvegicus [8])?
A: 0.59 mg/kg

Q: What about the ED50 (Rattus norvegicus [2]) of the same compound?
A: 1.2 mg/kg

Q: What about the ED50 (Cavia porcellus [6]) of the same compound?
A: 0.4 mg/kg

Q: What about the ED50 (Cavia porcellus [7]) of the same compound?
A: 0.76 mg/kg

Q: With `CC(C(=O)O)c1ccc(CC2CCCC2=O)cc1` (stereo not given) [LOXOPROFEN] as the compound, how does the ED50 (Rattus norvegicus [1]) read?
A: 0.8 mg/kg

Q: And the ED50 (Rattus norvegicus [2])?
A: 1.7 mg/kg

Q: For `CC(C(=O)O)c1ccc(/C=C2\CCCCC2=O)cc1` (stereo not given) [PELUBIPROFEN], which UD50 (Rattus norvegicus [3]) is on record?
A: 14.3 mg/kg

Q: What about the ID50 (Rattus norvegicus [1]) of the same compound?
A: 1.7 mg/kg

Q: And the ED50 (Rattus norvegicus [1])?
A: 1.8 mg/kg

Q: What about the ED50 (Rattus norvegicus [4]) of the same compound?
A: 0.94 mg/kg

Q: What about the ED50 (Rattus norvegicus [8]) of the same compound?
A: 0.06 mg/kg

Q: What about the ED50 (Rattus norvegicus [9]) of the same compound?
A: 1.2 mg/kg

Q: And the ED50 (Rattus norvegicus [2])?
A: 0.9 mg/kg

Q: What about the ED50 (Cavia porcellus [6]) of the same compound?
A: 4.5 mg/kg

Q: And the ED50 (Cavia porcellus [7])?
A: 1.5 mg/kg
